In ChEMBL document CHEMBL4627334, “Design, synthesis and biological evaluation of 4-(pyridin-4-yloxy)benzamide derivatives bearing a 5-methylpyridazin-3(2H)-one fragment” (Bioorg Med Chem Lett, 2020):
Active and inactive are the calls of the source. No cut-off for these calls is given here.

Tests used:
[1] = tested on: MCF7; assay: Antiproliferative activity against human MCF7 cells assessed as reduction in cell viability after 72 hrs by MTT assay; format: functional, cell-based
Method in brief: (§1)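 Cells grown in DMEM/1640 with 10% FBS, seeded at about 4×10^3 per well and held 24 h at 37 °C, 5% CO2. Compounds diluted in medium or DMSO were added for 72 h, then MTT ([…]) was added for 3.5 h at 37 °C. Formazan was dissolved in DMSO and read at 492 nm against 630 nm. Triplicate wells, three runs, IC50 calculated.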

[2] = tested on: HeLa; assay: Antiproliferative activity against human HeLa cells assessed as reduction in cell viability after 72 hrs by MTT assay; format: functional, cell-based; method in brief: as §1
[3] = tested on: A549; assay: Antiproliferative activity against human A549 cells assessed as reduction in cell viability after 72 hrs by MTT assay; format: functional, cell-based; conditions: A549, 72 h; method in brief: as §1
[4] = tested on: HeLa; assay: Induction of apoptosis in human HeLa cells assessed as increase in apoptotic bodies at 1 to 5 ug/L after 12 hrs by acridine orange staining based assay; format: functional, cell-based
Method in brief: (§2)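 HeLa cells were treated at 1 and 5 µg/L for 12 h, then stained with acridine orange. Morphology was compared with untreated control cells, scoring cytoplasmic contraction, membrane swelling and apoptotic bodies.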

[5] = tested on: A549; assay: Potency index, ratio of golvatinib IC50 to test compound IC50 for antiproliferative activity against human A549 cells; format: functional
[6] = tested on: HeLa; assay: Induction of apoptosis in human HeLa cells assessed as membrane swelling at 1 to 5 ug/L after 12 hrs by acridine orange staining based assay; format: functional, cell-based; method in brief: as §2
[7] = tested on: HeLa; assay: Induction of apoptosis in human HeLa cells assessed as cytoplasmic contraction at 1 to 5 ug/L after 12 hrs by acridine orange staining based assay; format: functional, cell-based; method in brief: as §2
[8] = tested on: HeLa; assay: Induction of apoptosis in human HeLa cells after 12 hrs by acridine orange staining based assay; format: functional, cell-based; method in brief: as §2
[9] = tested on: HeLa; assay: Antiproliferative activity against human HeLa cells assessed as inhibition of cell proliferation at 1.23 umol/L after 72 hrs by MTT assay relative to control; format: functional
Method in brief: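 Cells were cultured in medium with 10% FBS and seeded near 4×10^3 per well, 24 h before dosing. MTT (5 µg/mL) was added for 3.5 h at 37 °C, formazan dissolved in DMSO, and absorbance read at 492/630 nm.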

[10] = tested on: HeLa; assay: Potency index, ratio of golvatinib IC50 to test compound IC50 for antiproliferative activity against human HeLa cells; format: functional
[11] = tested on: MCF7; assay: Potency index, ratio of golvatinib IC50 to test compound IC50 for antiproliferative activity against human MCF7 cells; format: functional
[12] = target: Hepatocyte growth factor receptor (Homo sapiens, UniProt P08581); assay: Inhibition of cMET (unknown origin) using FAM-labeled peptide as substrate pre-incubated for 5 to 10 mins followed by substrate addition and measured after 30 to 60 mins by mobility shift assay
Hepatocyte growth factor receptor, sequence (P08581 whole entry): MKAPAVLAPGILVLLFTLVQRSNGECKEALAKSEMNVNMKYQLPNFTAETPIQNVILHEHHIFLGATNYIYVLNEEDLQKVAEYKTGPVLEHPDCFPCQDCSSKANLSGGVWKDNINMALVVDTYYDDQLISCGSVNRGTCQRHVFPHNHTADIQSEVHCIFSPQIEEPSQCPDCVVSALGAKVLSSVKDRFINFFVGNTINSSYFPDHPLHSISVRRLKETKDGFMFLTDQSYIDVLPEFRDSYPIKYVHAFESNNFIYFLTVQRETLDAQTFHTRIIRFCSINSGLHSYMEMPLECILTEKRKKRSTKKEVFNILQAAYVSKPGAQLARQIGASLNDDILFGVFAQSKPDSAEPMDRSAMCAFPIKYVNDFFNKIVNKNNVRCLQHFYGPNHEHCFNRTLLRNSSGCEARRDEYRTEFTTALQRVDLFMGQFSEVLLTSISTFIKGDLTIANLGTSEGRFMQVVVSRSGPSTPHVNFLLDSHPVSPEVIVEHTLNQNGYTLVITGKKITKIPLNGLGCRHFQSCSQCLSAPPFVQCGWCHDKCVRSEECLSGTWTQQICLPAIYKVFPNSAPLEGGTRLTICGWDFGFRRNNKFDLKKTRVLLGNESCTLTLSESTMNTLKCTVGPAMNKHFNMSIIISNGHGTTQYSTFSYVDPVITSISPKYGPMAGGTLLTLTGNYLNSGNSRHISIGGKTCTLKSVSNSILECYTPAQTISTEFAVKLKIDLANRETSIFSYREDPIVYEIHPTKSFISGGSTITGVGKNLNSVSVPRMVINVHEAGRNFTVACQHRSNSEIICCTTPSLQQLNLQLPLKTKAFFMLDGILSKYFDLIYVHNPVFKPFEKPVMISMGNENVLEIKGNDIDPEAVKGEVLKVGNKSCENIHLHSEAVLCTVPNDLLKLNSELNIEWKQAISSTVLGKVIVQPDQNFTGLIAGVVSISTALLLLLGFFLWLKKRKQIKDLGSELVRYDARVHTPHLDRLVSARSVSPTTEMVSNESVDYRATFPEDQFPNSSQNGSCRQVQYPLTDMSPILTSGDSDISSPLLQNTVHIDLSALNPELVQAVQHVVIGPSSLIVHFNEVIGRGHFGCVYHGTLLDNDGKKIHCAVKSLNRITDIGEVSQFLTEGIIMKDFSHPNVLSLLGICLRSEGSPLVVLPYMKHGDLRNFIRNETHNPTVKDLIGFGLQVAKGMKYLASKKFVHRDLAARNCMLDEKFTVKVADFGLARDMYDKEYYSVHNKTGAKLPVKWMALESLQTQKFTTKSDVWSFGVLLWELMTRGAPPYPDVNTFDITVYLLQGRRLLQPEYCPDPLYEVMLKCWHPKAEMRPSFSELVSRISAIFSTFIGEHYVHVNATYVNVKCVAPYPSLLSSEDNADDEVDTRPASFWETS

[13] = Homo sapiens, MCF7, 72 h, read-out: IC50
[14] = Homo sapiens, HeLa, 72 h, read-out: IC50

Compound	IC50 [1, 13]	IC50 [2, 14]	IC50 [3]	other results
CCCNC(=O)c1cc(Oc2ccc(NC(=O)c3nn(-c4cccc(C(F)(F)F)c4)c(=O)cc3C)cc2F)ccn1	30 µM	8 µM	9.24 µM	
CCNC(=O)c1cc(Oc2ccc(NC(=O)c3nn(-c4cccc(C(F)(F)F)c4)c(=O)cc3C)cc2)ccn1	40.6 µM	10.7 µM	10 µM	
Cc1cc(=O)n(-c2ccc(Br)cc2F)nc1C(=O)Nc1ccc(Oc2ccnc(C(=O)NCCc3cccs3)c2)cc1	969 µM	387 µM	585 µM	
CNC(=O)c1cc(Oc2ccc(NC(=O)c3nn(-c4ccccc4)c(=O)cc3C)cc2F)ccn1			40.8 µM	IC50 ([1]; mcf7): Not Active; IC50 ([2]; hela): Not Active
CCNC(=O)c1cc(Oc2ccc(NC(=O)c3nn(-c4ccccc4OC(F)(F)F)c(=O)cc3C)cc2)ccn1	15.5 µM	3.99 µM	5.28 µM	
Cc1cc(=O)n(-c2cccc(C(F)(F)F)c2)nc1C(=O)Nc1ccc(Oc2ccnc(C(=O)NCCc3cccs3)c2)cc1		885 µM	722 µM	IC50 ([1]; mcf7): Not Active
Cc1cc(=O)n(-c2ccccc2OC(F)(F)F)nc1C(=O)Nc1ccc(Oc2ccnc(C(=O)NCCCN3CCOCC3)c2)cc1	2.59 µM	1.15 µM	1.03 µM	Activity [4]: Active; Ratio IC50 [5]: 2.6 - 6.95; Activity [6]: Active; Activity [7]: Active; Activity [8]: Dose-dependent effect; inhibition at 1.23 µM [9]: > 50%; Ratio IC50 [10]: 2.6 - 6.95; Activity [2]: Dose-dependent effect; Ratio IC50 [11]: 2.6 - 6.95; IC50 [12]: 0.807 µM
CCCNC(=O)c1cc(Oc2ccc(NC(=O)c3nn(-c4cccc(F)c4)c(=O)cc3C)cc2F)ccn1	13.3 µM	6.66 µM	7.02 µM	
CCCNC(=O)c1cc(Oc2ccc(NC(=O)c3nn(-c4ccccc4C)c(=O)cc3C)cc2F)ccn1	39.6 µM	24.6 µM	25.7 µM	
CNC(=O)c1cc(Oc2ccc(NC(=O)c3nn(-c4cccc(C(F)(F)F)c4)c(=O)cc3C)cc2F)ccn1	45.8 µM	11.8 µM	10.2 µM	
CN1CCN(C2CCN(C(=O)Nc3cc(Oc4ccc(NC(=O)C5(C(=O)Nc6ccc(F)cc6)CC5)c(F)c4)ccn3)CC2)CC1 [GOLVATINIB]	20.6 µM	4.14 µM	6.89 µM	inhibition at 1.23 µM [9]: 20%
Cc1ccc(-n2nc(C(=O)Nc3ccc(Oc4ccnc(C(=O)NCCc5cccs5)c4)cc3)c(C)cc2=O)cc1		660 µM	965 µM	IC50 ([1]; mcf7): Not Active
CCCNC(=O)c1cc(Oc2ccc(NC(=O)c3nn(-c4ccc(Br)cc4F)c(=O)cc3C)cc2F)ccn1		53.5 µM	235 µM	IC50 ([1]; mcf7): Not Active
Cc1cc(=O)n(-c2cccc(C(F)(F)F)c2)nc1C(=O)Nc1ccc(Oc2ccnc(C(=O)NCCCN3CCOCC3)c2)cc1	5.21 µM	1.65 µM	2.5 µM	IC50 [12]: > 10 µM
Cc1cc(=O)n(-c2ccccc2OC(F)(F)F)nc1C(=O)Nc1ccc(Oc2ccnc(C(=O)NCCc3cccs3)c2)cc1		434 µM	876 µM	IC50 ([1]; mcf7): Not Active
CCNC(=O)c1cc(Oc2ccc(NC(=O)c3nn(-c4ccc(C)cc4)c(=O)cc3C)cc2)ccn1	51.2 µM	10.7 µM	11.6 µM	
CCNC(=O)c1cc(Oc2ccc(NC(=O)c3nn(-c4ccccc4C)c(=O)cc3C)cc2)ccn1	44.3 µM	27.3 µM	34.8 µM	
CCNC(=O)c1cc(Oc2ccc(NC(=O)c3nn(-c4ccc(Br)cc4F)c(=O)cc3C)cc2)ccn1	35.1 µM		34.5 µM	IC50 ([2]; hela): Not Active
CCCNC(=O)c1cc(Oc2ccc(NC(=O)c3nn(-c4ccc(C)cc4)c(=O)cc3C)cc2F)ccn1	34.6 µM	14.2 µM	18 µM	
CNC(=O)c1cc(Oc2ccc(NC(=O)c3nn(-c4ccccc4Cl)c(=O)cc3C)cc2F)ccn1	136 µM	9.87 µM	11.8 µM	
CCNC(=O)c1cc(Oc2ccc(NC(=O)c3nn(-c4cccc(F)c4)c(=O)cc3C)cc2)ccn1	18.9 µM	6.87 µM	7.41 µM	
CCCNC(=O)c1cc(Oc2ccc(NC(=O)c3nn(-c4ccccc4OC(F)(F)F)c(=O)cc3C)cc2F)ccn1	7.42 µM	3.69 µM	4.22 µM	
Cc1cc(=O)n(-c2ccc(Br)cc2F)nc1C(=O)Nc1ccc(Oc2ccnc(C(=O)NCCCN3CCOCC3)c2)cc1	8.23 µM	4.25 µM	6.83 µM	IC50 [12]: > 10 µM
Cc1ccc(-n2nc(C(=O)Nc3ccc(Oc4ccnc(C(=O)NCCCN5CCOCC5)c4)cc3)c(C)cc2=O)cc1	3.57 µM	1.92 µM	2.94 µM	IC50 [12]: > 10 µM
